The subject of data set [1] is SK-OV-3. The data set can be described thus: Cytotoxicity against human SKOV3 cells after 3 days by MTT assay. As to conditions: SK-OV-3, 72 h. It counts as functional, cell-based. An outline of the steps: (§1)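 Cells grown in RPMI 1640 with 10% fetal calf serum, plated at 2 × 10^4 cells, held 12 h at 37 °C in 5% CO2, then exposed to test sample for 3 days at 37 °C. MTT added for 4 h, formazan dissolved in DMSO, absorbance read at 570 nm. IC50 taken as 50% growth inhibition relative to untreated control; each experiment run at least 3 times.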
(In general: Formazan colour is commonly taken as a measure of viable cells.)

The test system of data set [2] is NB1. The data set can be described thus: Cytotoxicity against human NB-1 cells after 3 days by MTT assay. As to conditions: NB1, 72 h. The data set is classed as functional, cell-based. An outline of the steps:
as §1

In data set [3] the test system is SF-268. The data set can be described thus: Cytotoxicity against human SF268 cells after 3 days by MTT assay. The data set is classed as functional, cell-based. As to conditions: SF-268, 72 h. Put shortly:
as §1

Data set [4] deals with HL-60. As to the kind of experiment: Cytotoxicity against human HL60 cells after 3 days by MTT assay. As to conditions: HL-60, 72 h. The data set is classed as functional, cell-based.
For data set [5], the system named is NCI-H460. The data set can be described thus: Cytotoxicity against human NCI-H460 cells after 3 days by MTT assay. The data set is classed as functional, cell-based. As to conditions: NCI-H460, 72 h. An outline of the steps: as §1
Data set [6] relates to GOTO. As to the kind of experiment: Cytotoxicity against human GOTO cells after 3 days by MTT assay. The data set is classed as functional, cell-based. As to conditions: 72 h. Put shortly: as §1
Data set [7] concerns U-937. The data set can be described thus: Cytotoxicity against human U937 cells after 3 days by MTT assay. The data set is classed as functional, cell-based. As to conditions: U-937, 72 h. An outline of the steps:
as §1

Data set [8] concerns KB. As to the kind of experiment: Cytotoxicity against human KB cells after 3 days by MTT assay. The data set is classed as functional, cell-based. As to conditions: 72 h. Put shortly:
as §1

Data set [9] can be described thus: Toxicity in ip dosed mouse assessed as mortality after 24 hrs. The data set is classed as organism-based. As to conditions: in vivo. Put shortly:
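Lorke two-phase design in mice, single intraperitoneal dose per group. Phase 1: three groups of three animals, each group one dose, observed 24 h for mortality and general behaviour. Phase 2: 3–4 groups of one mouse, doses chosen from phase 1 findings, observed 24 h. LD50 taken as geometric mean of lowest lethal dose and highest non-lethal dose; reported in mg/kg.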

Data set [10] relates to SK-MEL-28. The data set can be described thus: Cytotoxicity against human SK-MEL-28 cells after 3 days by MTT assay. It counts as functional, cell-based. As to conditions: SK-MEL-28, 72 h. An outline of the steps: as §1
Data set [11] deals with K562. The data set can be described thus: Cytotoxicity against human K562 cells after 3 days by MTT assay. It counts as functional, cell-based. As to conditions: K562, 72 h. Put shortly: as §1
Data set [12] can be described thus: Cytotoxicity against human RKOp27 cells after 3 days by MTT assay. The data set is classed as functional, cell-based. As to conditions: RKOp27, 72 h. Put shortly:
as §1

In data set [13] the test system is G-361. The data set can be described thus: Cytotoxicity against human G361 cells after 3 days by MTT assay. The data set is classed as functional, cell-based. As to conditions: G-361, 72 h. Put shortly:
as §1

The term IC50 denotes the concentration that gives 50% inhibition. High values mean a need for much substance, low ones inhibition by little substance. One may read the LD50 as the dose expected to kill half of the subjects tested. As for `Cc1ccc(S(=O)(=O)N2CCN(c3nc(SCc4nc5ccccc5[nH]4)nc(-c4ccccc4)c3C#N)CC2)cc1`, the IC50 in data set [1] came to 4.54 nM; in [2], 6.75 nM; in [3], 7.81 nM; in data set [4] it was 4.23 nM; in data set [5], 22.7 nM; in data set [6] it was 4.38 nM. Moreover, the IC50 in [7] was found to be 4.1 nM; in data set [8], 3.28 nM; in data set [10], 4.38 nM; in data set [11], 11.3 nM; in data set [12], 2.5 nM; in data set [13], 4.38 nM. In [9], the median lethal dose (LD50) at 24 h amounted to 345 mg/kg.
As for `N#Cc1c(-c2ccccc2)nc(SCc2nc3ccccc3[nH]2)nc1N1CCN(C(=O)c2ccc([N+](=O)[O-])cc2)CC1`, the IC50 in data set [1] came out at 8.62 nM; in data set [2], 13.2 nM; in data set [3], 5.81 nM; in data set [4], 2.9 nM; in data set [5], 4.46 nM; in data set [6] it was 5.81 nM. For the same molecule, the IC50 in data set [7] is 5.2 nM; in data set [8], 7.35 nM; in [10], 2.77 nM; in data set [11], 4.38 nM; in data set [12], 7.81 nM; in data set [13], 2.4 nM. In addition, the LD50 at 24 h in [9] stood at 327 mg/kg.
As for `N#Cc1c(-c2ccccc2)nc(SCc2nc3ccccc3[nH]2)nc1N1CCN(S(=O)(=O)c2ccccc2[N+](=O)[O-])CC1`, the IC50 in data set [1] worked out at 3.2 nM; in data set [2], 2.5 nM; in data set [3], 3 nM; in data set [4] it was 2.77 nM; in data set [5] it was 3.7 nM; in data set [6] it was 3 nM. Further, the IC50 came out at 3.28 nM in [7]; 4.44 nM in data set [8]; 8.9 nM in data set [10]; 14.7 nM in data set [11]; 5.6 nM in data set [12]; 9.6 nM in [13]. Moreover, the LD50 at 24 h in [9] turned out to be 325 mg/kg.
On to `N#Cc1c(-c2ccccc2)nc(SCc2nc3ccccc3[nH]2)nc1N1CCN(S(=O)(=O)c2ccccc2)CC1`, for which the IC50 in data set [1] was found to be 2.77 nM; in data set [2] it was 3.28 nM; in [3], 2.87 nM; in [4] it was 4.23 nM; in [5], 4.6 nM; in data set [6], 5.81 nM. For the same molecule, the IC50 in data set [7] is 6.2 nM; in data set [8], 3 nM; in [10], 6.41 nM; in [11] it was 3 nM; in data set [12], 7.35 nM; in [13], 8.62 nM. Moreover, the 50% lethal dose (LD50) at 24 h in data set [9] turned out to be 327 mg/kg.
Turning to `Cl.N=c1[nH]c(=S)[nH]c2nc(SCc3nc4ccccc4[nH]3)nc(-c3ccccc3)c12`, the half-inhibitory concentration (IC50) was found to be 3.5 nM in data set [1]; 3.28 nM in data set [2]; 3.5 nM in data set [3]; 6.75 nM in data set [4]; 3 nM in data set [5]; 11.9 nM in data set [6]. Moreover, the concentration for half-maximal inhibition (IC50) in [7] was 2.8 nM; in [8] it was 7.3 nM; in [10], 3.37 nM; in data set [11] it was 14.7 nM; in [12] it was 2.5 nM; in data set [13], 3.37 nM. For the same molecule, the LD50 at 24 h in data set [9] stood at 389 mg/kg.
As for `Cl.N=c1[nH]c(=O)[nH]c2nc(SCc3nc4ccccc4[nH]3)nc(-c3ccccc3)c12`, the IC50 in [1] came out at 3.2 nM; in data set [2], 11.3 nM; in [3], 2.84 nM; in data set [4], 3.1 nM; in [5], 2.84 nM; in data set [6] it was 8.9 nM. Moreover, the IC50 is 2.87 nM in data set [7]; 2.5 nM in [8]; 8.9 nM in data set [10]; 14.7 nM in [11]; 2.7 nM in [12]; 3.2 nM in data set [13]. Moreover, the LD50 at 24 h in data set [9] was determined as 346 mg/kg.
